Here are results for 15 compounds from ChEMBL document CHEMBL1158399, “Synthesis, biological evaluation and molecular modeling of oxoisoaporphine and oxoaporphine derivatives as new dual inhibitors of acetylcholinesterase/butyrylcholinesterase” (Eur J Med Chem, 2009).

Experiment [1] has as its target T1, Acetylcholinesterase (Electrophorus electricus, UniProt O42275). The experiment can be described thus: Inhibition of electric eel AChE by LB plot.
The next experiment has as its target Cholinesterase (Equus caballus, UniProt P81908). The experiment can be described thus: Inhibition of equine serum BuChE by Ellman's method. The essentials:
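Modified Ellman assay with equine serum BuChE (enzyme stock 2.0 units/mL), run the same way as the AChE assay. Phosphate buffer pH 8.0 with DTNB (0.01 M stock). Inhibitor incubated 15 min with enzyme, buffer and DTNB before substrate was added. Absorbance rise at 412 nm read over 1 min at 37 °C. IC50 given as mean ± SEM of three experiments.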

Experiment [2] deals with T1, Acetylcholinesterase. The experiment can be described thus: Inhibition of electric eel AChE by Ellman's method.
Experiment [3] in a line: Selectivity ratio of IC50 for equine serum BuChE to IC50 for electric eel AChE. The essentials: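 Modified Ellman assays with electric eel AChE and equine serum BuChE (enzyme stocks 2.0 units/mL). AChE substrate was acetylthiocholine chloride (0.01 M stock), in phosphate buffer pH 8.0 with DTNB (0.01 M stock), after 15 min inhibitor preincubation. A412 read over 1 min at 37 °C. IC50s are means ± SEM of three experiments; ratio = IC50(BuChE)/IC50(AChE).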

SMILES strings stand for the structures.

T1 sequence (O42275 whole entry): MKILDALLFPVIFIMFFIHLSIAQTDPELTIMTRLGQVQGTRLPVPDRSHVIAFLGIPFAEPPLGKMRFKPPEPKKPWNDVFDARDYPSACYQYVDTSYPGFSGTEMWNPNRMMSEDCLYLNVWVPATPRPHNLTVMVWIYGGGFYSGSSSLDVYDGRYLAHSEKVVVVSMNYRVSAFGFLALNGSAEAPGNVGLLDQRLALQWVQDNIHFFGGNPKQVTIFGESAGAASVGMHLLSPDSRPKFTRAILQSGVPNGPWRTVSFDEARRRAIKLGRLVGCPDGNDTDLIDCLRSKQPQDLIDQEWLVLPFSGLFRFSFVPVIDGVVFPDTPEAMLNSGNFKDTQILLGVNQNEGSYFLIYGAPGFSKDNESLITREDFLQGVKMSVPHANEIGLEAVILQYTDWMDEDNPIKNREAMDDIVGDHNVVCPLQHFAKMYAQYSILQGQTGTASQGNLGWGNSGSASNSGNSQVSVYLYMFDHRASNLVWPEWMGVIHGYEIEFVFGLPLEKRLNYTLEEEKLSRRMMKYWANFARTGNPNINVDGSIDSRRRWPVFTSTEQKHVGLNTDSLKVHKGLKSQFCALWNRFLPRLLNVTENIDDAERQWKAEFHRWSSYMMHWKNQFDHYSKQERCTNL
Chain of Cholinesterase (P81908 whole entry): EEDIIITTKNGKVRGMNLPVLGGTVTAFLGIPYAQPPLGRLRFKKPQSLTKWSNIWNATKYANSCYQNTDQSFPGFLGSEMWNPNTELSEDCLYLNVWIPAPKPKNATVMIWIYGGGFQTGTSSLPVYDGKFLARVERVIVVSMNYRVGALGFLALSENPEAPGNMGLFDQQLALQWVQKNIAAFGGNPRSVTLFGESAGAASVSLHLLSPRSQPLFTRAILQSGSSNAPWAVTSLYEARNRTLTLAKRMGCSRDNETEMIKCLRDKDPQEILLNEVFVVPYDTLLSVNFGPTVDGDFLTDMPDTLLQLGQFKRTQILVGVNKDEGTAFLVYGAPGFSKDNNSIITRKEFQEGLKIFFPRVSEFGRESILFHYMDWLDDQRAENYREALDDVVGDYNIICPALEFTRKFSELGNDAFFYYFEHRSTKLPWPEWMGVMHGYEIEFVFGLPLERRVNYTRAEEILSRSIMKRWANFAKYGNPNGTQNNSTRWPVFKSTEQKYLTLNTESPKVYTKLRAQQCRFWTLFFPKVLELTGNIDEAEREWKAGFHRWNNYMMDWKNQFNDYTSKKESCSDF

On Acetylcholinesterase [1], `Nc1ccc2c(c1)C(=O)c1cccc3ccnc-2c13` registered a Ki of 3.86 µM. This compound yielded an IC50 at Cholinesterase of over 100 µM.

Take `C[N+]1(CCC(=O)Nc2ccc3c(c2)C(=O)c2cccc4ccnc-3c24)CCCCC1`: the results for the IC50 on Acetylcholinesterase [2] and at Cholinesterase were 0.00048 µM and 0.6 µM, respectively. The affinity at Acetylcholinesterase [1] corresponds to a Ki of 0.00031 µM. For the same compound, the Ratio IC50 in experiment [3] was 1250.

As to `C[N+]1(CCCNC(=O)c2cnc3c4c(cccc24)-c2ccccc2C3=O)CCOCC1`, the IC50 on Acetylcholinesterase [2] was 1.05 µM; against Cholinesterase, 4.75 µM. Also, the Ratio IC50 in experiment [3] was determined as 4.

On to `C[N+]1(CCNC(=O)c2cnc3c4c(cccc24)-c2ccccc2C3=O)CCCCC1`, for which the IC50 at Acetylcholinesterase [2] worked out at 0.35 µM; at Cholinesterase, 6.76 µM. For the same compound, the Ratio IC50 in experiment [3] was determined as 16.

In the case of `C[N+](C)(C)CCCNC(=O)c1cnc2c3c(cccc13)-c1ccccc1C2=O`, the IC50 against Acetylcholinesterase [2] was 3.16 µM; at Cholinesterase it was 2.71 µM. Moreover, the Ratio IC50 in experiment [3] was determined as 1.

As to `CC[N+](C)(CC)CCC(=O)Nc1ccc2c(c1)C(=O)c1cccc3ccnc-2c13`, the IC50 at Acetylcholinesterase [2] stood at 0.00262 µM; on Cholinesterase, 5.19 µM. In addition, the Ratio IC50 in experiment [3] stood at 1980.

As for `C[N+]1(CCCNC(=O)c2cnc3c4c(cccc24)-c2ccccc2C3=O)CCCCC1`, the 50% inhibitory concentration (IC50) against Acetylcholinesterase [2] was determined as 0.11 µM; against Cholinesterase, 6.24 µM. The compound also registered an inhibition constant (Ki) at Acetylcholinesterase [1] of 0.11 µM. For the same compound, the Ratio IC50 in experiment [3] was 57.

Turning to `CC[N+](C)(CC)CCNC(=O)c1cnc2c3c(cccc13)-c1ccccc1C2=O`, the concentration for half-maximal inhibition (IC50) on Acetylcholinesterase [2] is 1.71 µM; at Cholinesterase, 8.14 µM. In experiment [3], the Ratio IC50 is 5.

For the compound `O=C(NCCCO)c1cnc2c3c(cccc13)-c1ccccc1C2=O`, the IC50 against Acetylcholinesterase [2] was 12.2 µM; against Cholinesterase, 53.3 µM. Also, in experiment [3], the Ratio IC50 is 4.

In the case of `C[N+](C)(C)CCNC(=O)c1cnc2c3c(cccc13)-c1ccccc1C2=O`, the IC50 against Acetylcholinesterase [2] was 3.32 µM; on Cholinesterase, 5.03 µM. Moreover, in experiment [3], the Ratio IC50 is 1.

With `CC[N+](C)(CC)CCCNC(=O)c1cnc2c3c(cccc13)-c1ccccc1C2=O`, the IC50 at Acetylcholinesterase [2] is 0.65 µM; against Cholinesterase, 9.72 µM. The Ratio IC50 in experiment [3] was found to be 15.

Regarding `C[N+](C)(C)CCC(=O)Nc1ccc2c(c1)C(=O)c1cccc3ccnc-2c13`, in experiment [3], the Ratio IC50 came out at 590. The compound also gave an IC50 on Cholinesterase of 2.82 µM.

`O=C1c2ccccc2-c2cccc3ccnc1c23`: the values for the IC50 against Acetylcholinesterase [2] and at Cholinesterase were 10.6 µM and 4.01 µM, respectively. This compound registered an inhibitory constant (Ki) at Acetylcholinesterase [1] of 14.6 µM. Further, the Ratio IC50 in experiment [3] turned out to be 0.4.

Take `C[N+]1(CCNC(=O)c2cnc3c4c(cccc24)-c2ccccc2C3=O)CCOCC1`: the half-inhibitory concentration (IC50) at Acetylcholinesterase [2] was 1.24 µM; at Cholinesterase it was 11.7 µM. Moreover, the Ratio IC50 in experiment [3] was 9.

On to `O=C(NCCO)c1cnc2c3c(cccc13)-c1ccccc1C2=O`, for which the values for the IC50 on Acetylcholinesterase [2] and at Cholinesterase were 18 µM and 68.7 µM, respectively. Besides, the Ratio IC50 in experiment [3] was 4.
